Test results: ChEMBL document CHEMBL2331506, “Design, synthesis, antiviral and cytostatic evaluation of novel isoxazolidine nucleotide analogues with a carbamoyl linker” (Bioorg Med Chem, 2013)
The source made the active and inactive calls. The rule behind the calls is not given here.

Columns and labels:
Vero = assay: Cytotoxicity against african green monkey Vero cells assessed as alteration of cell morphology up to 100 uM by microscopic analysis; type: cell-based; details: chlorocebus sabaeus
Procedure, shortened: (§1)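 Uninfected host-cell cultures were exposed to compound and examined by microscopy. Cytotoxicity was expressed as the minimum cytotoxic concentration (MCC) causing a microscopically detectable alteration of normal cell morphology.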

Human alphaherpesvirus 1 [1] = assay: Antiviral activity against thymidine kinase-deficient, ACV-resistant Herpes simplex virus 1 KOS infected in human HEL cells assessed as reduction of virus-induced cytopathogenicity at 250 uM; type: functional, organism-based
Procedure, shortened: (§2)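 Confluent cell monolayers were infected with 100 CCID50 of virus while exposed to varying compound concentrations. Cytopathicity was scored once it was complete in untreated infected controls. EC50 was taken as the concentration that reduced virus-induced cytopathogenicity by 50%.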

Influenza A virus [2] = assay: Antiviral activity against Influenza A virus H1N1 infected in dog MDCK cells assessed as reduction of virus-induced cytopathogenicity at 250 uM; type: functional, organism-based; procedure, shortened: as §2
Coxsackievirus B4 = assay: Antiviral activity against Coxsackievirus B4 infected in african green monkey Vero cells assessed as reduction of virus-induced cytopathogenicity at 250 uM; type: functional, organism-based
Procedure, shortened: (§3)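 Confluent monolayers (HEL fibroblasts, Vero, or HeLa cells as listed) were infected with 100 CCID50 of virus in the presence of varying compound concentrations. Virus-induced cytopathicity or plaque formation was scored once cytopathicity was complete in untreated infected controls. EC50 was taken as the concentration reducing cytopathogenicity or plaque formation by 50%.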

Feline coronavirus = assay: Antiviral activity against Feline coronavirus infected in cat CRFK cells assessed as reduction of virus-induced cytopathogenicity at 250 uM; type: functional, organism-based
[3] = test system: Respiratory syncytial virus; assay: Antiviral activity against Respiratory syncytial virus long infected in human HeLa cells assessed as reduction of virus-induced cytopathogenicity at 250 uM; type: functional, organism-based; procedure, shortened: as §3
MDCK = assay: Cytotoxicity against dog MDCK cells assessed as alteration of cell morphology up to 100 uM by microscopic analysis; type: cell-based, Canis lupus familiaris; procedure, shortened: as §1
[4] = test system: Vesicular stomatitis virus; assay: Antiviral activity against Vesicular stomatitis virus infected in human HEL cells assessed as reduction of virus-induced cytopathogenicity at 250 uM; type: functional, organism-based; procedure, shortened: as §2
[5] = test system: Human immunodeficiency virus 1; assay: Antiviral activity against Human immunodeficiency virus 1 3B infected in human CEM cells assessed as reduction of virus-induced giant cell formation at 250 uM after 4 to 5 days; type: functional, organism-based; details: CCRF-CEM
Procedure, shortened: (§4)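 CEM cells at 3 × 10^5 cells/mL were infected with HIV at 100 CCID50 per mL in the presence of compound dilutions. They were held 4–5 days at 37 °C in humidified CO2. Syncytium (giant cell) formation was scored microscopically, and EC50 was taken as the concentration inhibiting giant cell formation by 50%.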

[6] = test system: Vesicular stomatitis virus; assay: Antiviral activity against Vesicular stomatitis virus infected in human HeLa cells assessed as reduction of virus-induced cytopathogenicity at 250 uM; type: functional, organism-based; procedure, shortened: as §2
Punta Toro virus = assay: Antiviral activity against Punta Toro virus infected in african green monkey Vero cells assessed as reduction of virus-induced cytopathogenicity at 250 uM; type: functional, organism-based; procedure, shortened: as §3
HEL = assay: Cytotoxicity against human HEL cells assessed as alteration of cell morphology up to 100 uM by microscopic analysis; type: cell-based; procedure, shortened: as §1
Influenza B virus = assay: Antiviral activity against Influenza B virus infected in dog MDCK cells assessed as reduction of virus-induced cytopathogenicity at 250 uM; type: functional, organism-based; procedure, shortened: as §2
[7] = test system: Human immunodeficiency virus 2; assay: Antiviral activity against Human immunodeficiency virus 2 ROD infected in human CEM cells assessed as reduction of virus-induced giant cell formation at 250 uM after 4 to 5 days; type: functional, organism-based; details: CCRF-CEM; procedure, shortened: as §4
HeLa [8] = assay: Cytostatic activity against human HeLa cells assessed as inhibition of cell proliferation after 72 hrs by Coulter counter analysis; type: functional, cell-based
Procedure, shortened: (§5)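 Each well received (5–7.5) × 10^4 tumor cells plus compound. L1210 cells grew 48 h and CEM and HeLa cells grew 72 h, at 37 °C in humidified CO2. Cells were then counted electronically, and IC50 was taken as the concentration inhibiting proliferation by 50%.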

Felid alphaherpesvirus 1 = assay: Antiviral activity against Feline herpes virus infected in cat CRFK cells assessed as reduction of virus-induced cytopathogenicity at 250 uM; type: functional, organism-based
Human respirovirus 3 = assay: Antiviral activity against Parainfluenza virus 3 infected in african green monkey Vero cells assessed as reduction of virus-induced cytopathogenicity at 250 uM; type: functional, organism-based; procedure, shortened: as §3
L1210 = assay: Cytostatic activity against mouse L1210 cells assessed as inhibition of cell proliferation after 48 hrs by Coulter counter analysis; type: functional, cell-based; details: L1210, 48 h; procedure, shortened: as §5
Sindbis virus = assay: Antiviral activity against Sindbis virus infected in african green monkey Vero cells assessed as reduction of virus-induced cytopathogenicity at 250 uM; type: functional, organism-based; procedure, shortened: as §3
[9] = Cytotoxicity against cat CRFK cells assessed as alteration of cell morphology up to 100 uM by microscopic analysis; type: cell-based, Felis catus; procedure, shortened: as §1
Influenza A virus [10] = assay: Antiviral activity against Influenza A virus H3N2 infected in dog MDCK cells assessed as reduction of virus-induced cytopathogenicity at 250 uM; type: functional, organism-based; procedure, shortened: as §2
HeLa [11] = assay: Cytotoxicity against human HeLa cells assessed as alteration of cell morphology up to 100 uM by microscopic analysis; type: cell-based; procedure, shortened: as §1
CCRF-CEM = assay: Cytostatic activity against human CEM cells assessed as inhibition of cell proliferation after 72 hrs by Coulter counter analysis; type: functional, cell-based; procedure, shortened: as §5
Human alphaherpesvirus 1 [12] = assay: Antiviral activity against Herpes simplex virus 1 KOS infected in human HEL cells assessed as reduction of virus-induced cytopathogenicity at 250 uM; type: functional, organism-based; procedure, shortened: as §3
[13] = test system: Mammalian orthoreovirus 1; assay: Antiviral activity against Reovirus 1 infected in african green monkey Vero cells assessed as reduction of virus-induced cytopathogenicity at 250 uM; type: functional, organism-based; procedure, shortened: as §3
Human alphaherpesvirus 2 = assay: Antiviral activity against Herpes simplex virus 2 G infected in human HEL cells assessed as reduction of virus-induced cytopathogenicity at 250 uM; type: functional, organism-based; details: strain G; procedure, shortened: as §3

CCOP(=O)(OCC)[C@H]1C[C@H](C(=O)Nc2cccc(F)c2)ON1C (mixture of isomers)
Activity (Vero): Non-toxic
inhibition (Human alphaherpesvirus 1 [1]): inactive
inhibition (Influenza A virus [2]): inactive
inhibition (Coxsackievirus B4): inactive
inhibition (Feline coronavirus): inactive
inhibition [3]: inactive
Activity (MDCK): Non-toxic
inhibition [4]: inactive
inhibition [5]: inactive
inhibition [6]: inactive
inhibition (Punta Toro virus): inactive
Activity (HEL): Non-toxic
inhibition (Influenza B virus): inactive
inhibition [7]: inactive
IC50 (HeLa [8]): > 250 µM
inhibition (Felid alphaherpesvirus 1): inactive
inhibition (Human respirovirus 3): inactive
IC50 (L1210): > 250 µM
inhibition (Sindbis virus): inactive
Activity [9]: Non-toxic
inhibition (Influenza A virus [10]): inactive
Activity (HeLa [11]): Non-toxic
IC50 (CCRF-CEM): > 250 µM
inhibition (Human alphaherpesvirus 1 [12]): inactive
inhibition [13]: inactive
inhibition (Human alphaherpesvirus 2): inactive

CCOP(=O)(OCC)[C@H]1C[C@H](C(=O)Nc2ccc(C)cc2)ON1C (relative stereo)
Activity (Vero): Non-toxic
inhibition (Human alphaherpesvirus 1 [1]): inactive
inhibition (Influenza A virus [2]): inactive
inhibition (Coxsackievirus B4): inactive
inhibition (Feline coronavirus): inactive
inhibition [3]: inactive
Activity (MDCK): Non-toxic
inhibition [4]: inactive
inhibition [5]: inactive
inhibition [6]: inactive
inhibition (Punta Toro virus): inactive
Activity (HEL): Non-toxic
inhibition (Influenza B virus): inactive
inhibition [7]: inactive
inhibition (Felid alphaherpesvirus 1): inactive
inhibition (Human respirovirus 3): inactive
inhibition (Sindbis virus): inactive
Activity [9]: Non-toxic
inhibition (Influenza A virus [10]): inactive
Activity (HeLa [11]): Non-toxic
inhibition (Human alphaherpesvirus 1 [12]): inactive
inhibition [13]: inactive
inhibition (Human alphaherpesvirus 2): inactive

CCOP(=O)(OCC)[C@@H]1C[C@H](C(=O)Nc2cccc(OC)c2)ON1C (mixture of isomers)
Activity (Vero): Non-toxic
inhibition (Human alphaherpesvirus 1 [1]): inactive
inhibition (Influenza A virus [2]): inactive
inhibition (Coxsackievirus B4): inactive
inhibition (Feline coronavirus): inactive
inhibition [3]: inactive
Activity (MDCK): Non-toxic
inhibition [4]: inactive
inhibition [5]: inactive
inhibition [6]: inactive
inhibition (Punta Toro virus): inactive
Activity (HEL): Non-toxic
inhibition (Influenza B virus): inactive
inhibition [7]: inactive
inhibition (Felid alphaherpesvirus 1): inactive
inhibition (Human respirovirus 3): inactive
inhibition (Sindbis virus): inactive
Activity [9]: Non-toxic
inhibition (Influenza A virus [10]): inactive
Activity (HeLa [11]): Non-toxic
inhibition (Human alphaherpesvirus 1 [12]): inactive
inhibition [13]: inactive
inhibition (Human alphaherpesvirus 2): inactive

CCOP(=O)(OCC)[C@@H]1C[C@H](C(=O)Nc2cc(OC)c(OC)cc2C#N)ON1C (mixture of isomers)
Activity (Vero): Non-toxic
inhibition (Human alphaherpesvirus 1 [1]): inactive
inhibition (Influenza A virus [2]): inactive
inhibition (Coxsackievirus B4): inactive
inhibition (Feline coronavirus): inactive
inhibition [3]: inactive
Activity (MDCK): Non-toxic
inhibition [4]: inactive
inhibition [5]: inactive
inhibition [6]: inactive
inhibition (Punta Toro virus): inactive
Activity (HEL): Non-toxic
inhibition (Influenza B virus): inactive
inhibition [7]: inactive
inhibition (Felid alphaherpesvirus 1): inactive
inhibition (Human respirovirus 3): inactive
inhibition (Sindbis virus): inactive
Activity [9]: Non-toxic
inhibition (Influenza A virus [10]): inactive
Activity (HeLa [11]): Non-toxic
inhibition (Human alphaherpesvirus 1 [12]): inactive
inhibition [13]: inactive
inhibition (Human alphaherpesvirus 2): inactive
